{"source": "ChEMBL document CHEMBL2407002", "about": "“Simplification of antitumoral phenanthroindolizidine alkaloids: short synthesis of cytotoxic indolizidinone and pyrrolidine analogs” (2013)", "key": {"[1]": {"tested_on": "SH-SY5Y", "assay": "Cytotoxicity against human SH-SY5Y cells assessed as cell viability at 30 uM after 48 hrs by trypan blue staining-based assay", "type": "functional", "procedure,_shortened": "(§1)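 Indolizidinone series: MCF-7 grown in DMEM phenol red and SHSY-5Y in DMEM/F12 Ham's, each with 10% FBS, at 37 °C under 5% CO2 to 80% confluence. About 10 × 10⁶ cells were seeded, grown 24 h, then exposed 24 or 48 h to vehicle (0.05% DMSO) or increasing compound concentrations in DMSO. Viable cells were counted by trypan blue staining on a Vi-Cell-XR analyzer.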"}, "[2]": {"tested_on": "MCF7", "assay": "Cytotoxicity against human MCF7 cells assessed as cell viability at 30 uM after 48 hrs by trypan blue staining-based assay", "type": "functional", "procedure,_shortened": "as §1"}, "[3]": {"tested_on": "MCF7", "assay": "Cytotoxicity against human MCF7 cells assessed as change in cell morphology at 30 uM after 48 hrs", "type": "functional, cell-based", "procedure,_shortened": "(§2)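 Cells were treated at 30 µM (0.05% DMSO vehicle controls) and examined microscopically over time, from 6 h up to 48 h. Changes scored were cell and nuclear volume, nucleolar refringency and cytoplasm vacuolization, compared with vehicle-treated cells.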"}, "[4]": {"tested_on": "SH-SY5Y", "assay": "Cytotoxicity against human SH-SY5Y cells assessed as change in cell morphology at 30 uM after 48 hrs", "type": "functional, cell-based", "procedure,_shortened": "as §2"}, "[5]": {"tested_on": "MCF7", "assay": "Cytotoxicity against human MCF7 cells assessed as cell death at 30 uM after 48 hrs by trypan blue staining-based assay relative to control", "type": "functional", "procedure,_shortened": "(§3)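 Cells grown at 37 °C, 5% CO2 to 80% confluence: MCF-7 in phenol red DMEM + 10% FBS, SH-SY5Y in DMEM/F12 Ham's + 10% FBS. About 10 × 10⁶ cells were seeded and grown 24 h, then exposed 48 h to compound in […] or to vehicle (0.05% DMSO). Viable cells were counted by trypan blue staining on an automated analyzer. Compared with vehicle.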"}, "[6]": {"assay": "Cytotoxicity against human SH-SY5Y cells assessed as cell death at 30 uM after 48 hrs by trypan blue staining-based assay relative to control", "type": "functional", "procedure,_shortened": "as §3"}, "[7]": {"tested_on": "SH-SY5Y", "assay": "Cytotoxicity against human SH-SY5Y cells assessed as cell mortality at 30 uM after 48 hrs by trypan blue exclusion assay", "type": "functional, cell-based", "procedure,_shortened": "(§4)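 Pyrrolidine series: MCF-7 in DMEM and SHSY-5Y in DMEM/F12 with 10% FBS, grown to 70% confluence. Compounds in DMSO (0.05%) were added at 10 µM for 24 h or 30 µM for 48 h, with DMSO (0.05%) vehicle controls for the same period. Mortality was derived from trypan blue counts. Data are mean ± SEM of 5-6 assays, analysed by one-way ANOVA followed by Student's t test versus vehicle.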"}, "[8]": {"tested_on": "SH-SY5Y", "assay": "Cytotoxicity against human SH-SY5Y cells assessed as cell mortality at 10 uM after 24 hrs by trypan blue exclusion assay", "type": "functional, cell-based", "procedure,_shortened": "as §4"}, "[9]": {"tested_on": "MCF7", "assay": "Cytotoxicity against human MCF7 cells assessed as cell mortality at 10 uM after 24 hrs by trypan blue exclusion assay", "type": "functional, cell-based", "procedure,_shortened": "as §4"}, "[10]": {"tested_on": "MCF7", "assay": "Cytotoxicity against human MCF7 cells assessed as cell mortality at 30 uM after 48 hrs by trypan blue exclusion assay relative to control", "type": "functional", "procedure,_shortened": "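MCF-7 cells were cultured in DMEM + 10% FBS to 70% confluence. Compound was dissolved in DMSO (0.05%) and added to the medium for 48 h. Controls received 0.05% DMSO for the same period. Total cells, viable cells and mortality were calculated per compound and dose. Results are given as mean ± SEM of 5–6 assays, analysed by one-way ANOVA then Student's t test.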"}, "[11]": {"tested_on": "MCF7", "assay": "Cytotoxicity against human MCF7 cells after 24 to 48 hrs by trypan blue exclusion assay", "type": "functional, cell-based", "procedure,_shortened": "as §1"}, "[12]": {"tested_on": "SH-SY5Y", "assay": "Cytotoxicity against human SH-SY5Y cells after 24 to 48 hrs by trypan blue exclusion assay", "type": "functional, cell-based", "procedure,_shortened": "as §1"}, "[13]": {"tested_on": "MCF7", "assay": "Cytotoxicity against human MCF7 cells assessed as cytoplasm vacuolization at 30 uM", "type": "functional, cell-based", "conditions": "TDE = time-dependent effect", "procedure,_shortened": "as §2"}, "[14]": {"tested_on": "MCF7", "assay": "Cytotoxicity against human MCF7 cells assessed as increase in nuclear volume at 30 uM", "type": "functional, cell-based", "conditions": "TDE = time-dependent effect", "procedure,_shortened": "as §2"}, "[15]": {"tested_on": "MCF7", "assay": "Cytotoxicity against human MCF7 cells assessed as nucleolar refringency at 30 uM", "type": "functional, cell-based", "conditions": "TDE = time-dependent effect", "procedure,_shortened": "as §2"}, "[16]": {"tested_on": "MCF7", "assay": "Cytotoxicity against human MCF7 cells assessed as increase in cellular volume at 30 uM", "type": "functional, cell-based", "conditions": "TDE = time-dependent effect", "procedure,_shortened": "as §2"}}, "note": "Activity calls are given as the source filed them. No cut-off for these calls is given here.", "data": [{"molecule": "O=C1C(c2ccccc2)=C(c2ccc(Br)cc2)C[C@@H]2C[C@@H](O)CN12", "values": [{"measurement": "Activity", "setting": "[1]", "value": "Active"}, {"measurement": "Activity", "setting": "[2]", "value": "Active"}]}, {"molecule": "O=C1C(c2ccccc2)=C(c2ccc(-c3ccccc3)cc2)C[C@H]2C[C@@H](O)CN12", "values": [{"measurement": "Activity", "setting": "[3]", "value": "Active"}, {"measurement": "Activity", "setting": "[4]", "value": "Active"}, {"measurement": "Activity", "setting": "[5]", "value": 80, "unit": "%"}, {"measurement": "Activity", "setting": "[6]", "value": 80, "unit": "%"}, {"measurement": "Activity", "setting": "[1]", "value": "Active"}, {"measurement": "Activity", "setting": "[2]", "value": "Active"}]}, {"molecule": "O=C1C(c2ccccc2)=C(c2ccc(Br)cc2)C[C@H]2C[C@@H](O)CN12", "values": [{"measurement": "Activity", "setting": "[2]", "value": "Active"}]}, {"molecule": "COc1ccc(C2=C(c3ccccc3)C(=O)N3C[C@H](O)C[C@@H]3C2)cc1", "values": [{"measurement": "Activity", "setting": "[2]", "value": "Active"}]}, {"molecule": "O=C1C(c2ccccc2)=C(c2ccco2)C[C@@H]2C[C@@H](O)CN12", "values": [{"measurement": "Activity", "setting": "[1]", "value": "Active"}, {"measurement": "Activity", "setting": "[2]", "value": "Active"}]}, {"molecule": "Cn1cccc1C(=O)C[C@@H]1C[C@@H](O)CN1C(=O)Cc1ccccc1", "values": [{"measurement": "Activity", "setting": "[7]", "value": "Active"}, {"measurement": "Activity", "setting": "[8]", "value": "Active"}, {"measurement": "Activity", "setting": "[9]", "value": "Active"}, {"measurement": "Activity", "setting": "[10]", "value": "Active"}]}, {"molecule": "O=C1C(c2ccccc2)=C(c2ccc3ccccc3c2)C[C@@H]2C[C@@H](O)CN12", "values": [{"measurement": "Activity", "setting": "[1]", "value": "Active"}, {"measurement": "Activity", "setting": "[2]", "value": "Active"}]}, {"molecule": "Cn1cccc1C1=C(c2ccccc2)C(=O)N2C[C@H](O)C[C@@H]2C1", "values": [{"measurement": "Activity", "setting": "[1]", "value": "Active"}, {"measurement": "Activity", "setting": "[2]", "value": "Active"}]}, {"molecule": "O=C1C(c2ccccc2)=C(c2ccccc2)C[C@@H]2C[C@@H](O)CN12", "values": [{"measurement": "Activity", "setting": "[2]", "value": "Active"}]}, {"molecule": "O=C1C(c2ccccc2)=C(c2ccccc2)C[C@H]2C[C@@H](O)CN12", "values": [{"measurement": "Activity", "setting": "[2]", "value": "Active"}]}, {"molecule": "O=C1C(c2ccccc2)=C(c2ccco2)C[C@H]2C[C@@H](O)CN12", "values": [{"measurement": "Activity", "setting": "[2]", "value": "Active"}]}, {"molecule": "Cn1cccc1C(=O)CC1C[C@@H](O)CN1C(=O)Cc1ccccc1", "note": "(stereo not given in full)", "values": [{"measurement": "Activity", "setting": "[7]", "value": "Active"}, {"measurement": "Activity", "setting": "[8]", "value": "Active"}, {"measurement": "Activity", "setting": "[9]", "value": "Active"}, {"measurement": "Activity", "setting": "[10]", "value": "Active"}]}, {"molecule": "O=C(C[C@@H]1C[C@@H](O)CN1C(=O)Cc1ccccc1)c1ccc(-c2ccccc2)cc1", "values": [{"measurement": "Activity", "setting": "[9]", "value": "Active"}, {"measurement": "Activity", "setting": "[10]", "value": ">=80%"}, {"measurement": "Activity", "setting": "[11]", "value": "Dose-dependent effect"}, {"measurement": "Activity", "setting": "[12]", "value": "Dose-dependent effect"}]}, {"molecule": "O=C1C(c2ccccc2)=C(c2ccc(-c3ccccc3)cc2)C[C@@H]2C[C@@H](O)CN12", "values": [{"measurement": "Activity", "setting": "[1]", "value": "Active"}, {"measurement": "Activity", "setting": "[2]", "value": "Active"}]}, {"molecule": "O=C(C[C@@H]1C[C@@H](O)CN1C(=O)Cc1ccccc1)c1ccco1", "values": [{"measurement": "Activity", "setting": "[11]", "value": "Dose-dependent effect"}, {"measurement": "Activity", "setting": "[12]", "value": "Dose-dependent effect"}]}, {"molecule": "O=C1C(c2ccccc2)=C(c2ccc3ccccc3c2)C[C@H]2C[C@@H](O)CN12", "values": [{"measurement": "Activity", "setting": "[2]", "value": "Active"}]}, {"molecule": "O=C(CC1C[C@@H](O)CN1C(=O)Cc1ccccc1)c1ccc(Br)cc1", "note": "(stereo not given in full)", "values": [{"measurement": "Activity", "setting": "[7]", "value": "Active"}, {"measurement": "Activity", "setting": "[8]", "value": "Active"}, {"measurement": "Activity", "setting": "[9]", "value": "Active"}, {"measurement": "Activity", "setting": "[10]", "value": "Active"}]}, {"molecule": "COc1ccc(C(=O)CC2C[C@@H](O)CN2C(=O)Cc2ccccc2)cc1", "note": "(stereo not given in full)", "values": [{"measurement": "Activity", "setting": "[7]", "value": "Active"}, {"measurement": "Activity", "setting": "[8]", "value": "Active"}, {"measurement": "Activity", "setting": "[9]", "value": "Active"}, {"measurement": "Activity", "setting": "[10]", "value": "Active"}]}, {"molecule": "O=C(CC1C[C@@H](O)CN1C(=O)Cc1ccccc1)c1ccco1", "note": "(stereo not given in full)", "values": [{"measurement": "Activity", "setting": "[7]", "value": "Active"}, {"measurement": "Activity", "setting": "[8]", "value": "Active"}, {"measurement": "Activity", "setting": "[9]", "value": "Active"}, {"measurement": "Activity", "setting": "[10]", "value": "Active"}]}, {"molecule": "Cn1cccc1C1=C(c2ccccc2)C(=O)N2C[C@H](O)C[C@H]2C1", "values": [{"measurement": "Activity", "setting": "[1]", "value": "Active"}, {"measurement": "Activity", "setting": "[2]", "value": "Active"}]}, {"molecule": "O=C(C[C@H]1C[C@@H](O)CN1C(=O)Cc1ccccc1)c1ccco1", "values": [{"measurement": "Activity", "setting": "[7]", "value": "Active"}, {"measurement": "Activity", "setting": "[8]", "value": "Active"}, {"measurement": "Activity", "setting": "[9]", "value": "Active"}, {"measurement": "Activity", "setting": "[10]", "value": "Active"}]}, {"molecule": "COc1ccc(C2=C(c3ccccc3)C(=O)N3C[C@H](O)C[C@H]3C2)cc1", "values": [{"measurement": "Activity", "setting": "[1]", "value": "Active"}, {"measurement": "Activity", "setting": "[2]", "value": "Active"}]}, {"molecule": "O=C(C[C@H]1C[C@@H](O)CN1C(=O)Cc1ccccc1)c1ccc(-c2ccccc2)cc1", "values": [{"measurement": "Activity", "setting": "[13]", "value": "tde"}, {"measurement": "Activity", "setting": "[14]", "value": "tde"}, {"measurement": "Activity", "setting": "[15]", "value": "tde"}, {"measurement": "Activity", "setting": "[16]", "value": "tde"}, {"measurement": "Activity", "setting": "[9]", "value": "Active"}, {"measurement": "Activity", "setting": "[4]", "value": "Active"}, {"measurement": "Activity", "setting": "[10]", "value": ">=80%"}, {"measurement": "Activity", "setting": "[11]", "value": "Dose-dependent effect"}, {"measurement": "Activity", "setting": "[12]", "value": "Dose-dependent effect"}]}]}
